Assay results as given in ChEMBL document CHEMBL4251593, “Nontoxic combretafuranone analogues with high in vitro antibacterial activity” (Eur J Med Chem, 2018).
Values after ≈ are worked out from the molar mass of the structure shown.

Tests used:
[1] = system: Staphylococcus epidermidis; assay: Antibacterial activity against Staphylococcus epidermidis HK6966/08 clinical isolate after 24 hrs by microdilution assay; assay type: functional; conditions: HK6966/08, 24 h
Escherichia coli [2] = assay: Antibacterial activity against Escherichia coli ATCC 8739 after 48 hrs by microdilution assay; assay type: functional; conditions: ATCC 8739, 48 h
Outline: (§1)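 Broth microdilution in Mueller-Hinton medium buffered to pH 7.4 (±0.2), with DMSO as diluent at no more than 2% final. Compounds were tested as 2-fold serial dilutions from 2000 to 0.488 µmol/l. The inoculum was 0.5 McFarland (1.5×10^8 cfu/ml). Plates were held at 37 °C and read visually at 24 and 48 h. MIC was taken as 95% growth inhibition versus control, determined twice in duplicate.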

MCF7 = assay: Cytotoxicity against human MCF7 cells assessed as reduction in cell viability after 48 hrs by ATPlite-based luminescent assay; conditions: MCF7, 48 h
HL-60 [3] = assay: Induction of apoptosis in human HL60 cells assessed as caspase 3/7 activity after 24 hrs by caspase-glo luminescent assay; assay type: cell-based; conditions: HL-60, 24 h
Outline: (§2)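 Cells were seeded at 500 per well in their growth media and exposed to 12 concentrations from 40 µM to 1 nM, delivered from DMSO, in triplicate. After 24 h, caspase-3/7 activity was read by Caspase-Glo luminescence. Data were normalized and ED50 was fitted by variable-slope nonlinear regression.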

PC-3 [4] = assay: Cytotoxicity against human PC3 cells assessed as reduction in cell viability after 48 hrs by ATPlite-based luminescent assay; conditions: PC-3, 48 h
Outline: (§3)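 Cells were grown […] with 10% FBS, glutamax, NEAA and pen/strep at 37 °C, 5% CO2. Media were DMEM for RPE-1, HepG2 and BJ (BJ plus 10 ng/ml bFGF), F-12K for PC3, and IMDM for K562/HL-60. Cells were seeded at 500 per well and dosed from DMSO at 12 concentrations, 40 µM to 1 nM, in triplicate. After 48 h, intracellular ATP was read by luminescence. ED50 was obtained by variable-slope nonlinear regression.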

HL-60 [5] = assay: Cytotoxicity against human HL60 cells assessed as reduction in cell viability after 48 hrs by ATPlite-based luminescent assay; conditions: HL-60, 48 h; outline: as §3
[6] = system: Staphylococcus epidermidis; assay: Antibacterial activity against Staphylococcus epidermidis HK6966/08 clinical isolate after 48 hrs by microdilution assay; assay type: functional; conditions: HK6966/08, 48 h
K562 [7] = assay: Cytotoxicity against human K562 cells assessed as reduction in cell viability after 48 hrs by ATPlite-based luminescent assay; conditions: K562, 48 h; outline: as §3
Klebsiella pneumoniae [8] = assay: Antibacterial activity against Klebsiella pneumoniae HK14368/08 clinical isolate after 24 hrs by microdilution assay; assay type: functional; conditions: HK14368/08, 24 h
HepG2 [9] = assay: Cytotoxicity against human HepG2 cells assessed as reduction in cell viability after 48 hrs by ATPlite-based luminescent assay; conditions: HepG2, 48 h; outline: as §3
Klebsiella pneumoniae [10] = assay: Antibacterial activity against Klebsiella pneumoniae HK11750/08 clinical isolate after 48 hrs by microdilution assay; assay type: functional; conditions: HK11750/08, 48 h
Staphylococcus aureus [11] = assay: Antibacterial activity against methicillin-resistant Staphylococcus aureus HK5996/08 clinical isolate after 48 hrs by microdilution assay; assay type: functional; conditions: HK5996/08, 48 h
TERT-RPE1 [12] = assay: Induction of apoptosis in human RPE1 cells assessed as caspase 3/7 activity after 24 hrs by caspase-glo luminescent assay; assay type: cell-based; conditions: RPE-1, 24 h; outline: as §2
HepG2 [13] = assay: Induction of apoptosis in human HepG2 cells assessed as caspase 3/7 activity after 24 hrs by caspase-glo luminescent assay; assay type: cell-based; conditions: HepG2, 24 h; outline: as §2
Staphylococcus aureus [14] = assay: Antibacterial activity against Staphylococcus aureus ATCC 6538 after 48 hrs by microdilution assay; assay type: functional; conditions: ATCC 6538, 48 h
Pseudomonas aeruginosa [15] = assay: Antibacterial activity against Pseudomonas aeruginosa ATCC 9027 after 24 hrs by microdilution assay; assay type: functional; conditions: ATCC 9027, 24 h; outline: as §1
BJ = assay: Cytotoxicity against human BJ cells assessed as reduction in cell viability after 48 hrs by ATPlite-based luminescent assay; outline: as §3
Enterococcus sp. [16] = assay: Antibacterial activity against Enterococcus sp. HK14365/08 clinical isolate after 24 hrs by microdilution assay; assay type: functional; conditions: HK14365/08, 24 h
K562 [17] = assay: Induction of apoptosis in human K562 cells assessed as caspase 3/7 activity after 24 hrs by caspase-glo luminescent assay; assay type: cell-based; conditions: K562, 24 h; outline: as §2
Pseudomonas aeruginosa [18] = assay: Antibacterial activity against Pseudomonas aeruginosa ATCC 9027 after 48 hrs by microdilution assay; assay type: functional; conditions: ATCC 9027, 48 h; outline: as §1
Staphylococcus aureus [19] = assay: Antibacterial activity against methicillin-resistant Staphylococcus aureus HK5996/08 clinical isolate after 24 hrs by microdilution assay; assay type: functional; conditions: HK5996/08, 24 h
Klebsiella pneumoniae [20] = assay: Antibacterial activity against Klebsiella pneumoniae HK11750/08 clinical isolate after 24 hrs by microdilution assay; assay type: functional; conditions: HK11750/08, 24 h
PC-3 [21] = assay: Induction of apoptosis in human PC3 cells assessed as caspase 3/7 activity after 24 hrs by caspase-glo luminescent assay; assay type: cell-based; conditions: PC-3, 24 h; outline: as §2
Klebsiella pneumoniae [22] = assay: Antibacterial activity against Klebsiella pneumoniae HK14368/08 clinical isolate after 48 hrs by microdilution assay; assay type: functional; conditions: HK14368/08, 48 h
Staphylococcus aureus [23] = assay: Antibacterial activity against Staphylococcus aureus ATCC 6538 after 24 hrs by microdilution assay; assay type: functional; conditions: ATCC 6538, 24 h
TERT-RPE1 [24] = assay: Cytotoxicity against human RPE1 cells assessed as reduction in cell viability after 48 hrs by ATPlite-based luminescent assay; conditions: RPE-1, 48 h; outline: as §3
Escherichia coli [25] = assay: Antibacterial activity against Escherichia coli ATCC 8739 after 24 hrs by microdilution assay; assay type: functional; conditions: ATCC 8739, 24 h; outline: as §1
Enterococcus sp. [26] = assay: Antibacterial activity against Enterococcus sp. HK14365/08 clinical isolate after 48 hrs by microdilution assay; assay type: functional; conditions: HK14365/08, 48 h

SMILES	MIC95 [1]	MIC95 (Escherichia coli [2])	IC50 (MCF7)	IC50 (HL-60 [3])	IC50 (PC-3 [4])	IC50 (HL-60 [5])	MIC95 [6]	IC50 (K562 [7])	MIC95 (Klebsiella pneumoniae [8])	IC50 (HepG2 [9])	MIC95 (Klebsiella pneumoniae [10])	MIC95 (Staphylococcus aureus [11])	IC50 (TERT-RPE1 [12])	IC50 (HepG2 [13])	MIC95 (Staphylococcus aureus [14])	MIC95 (Pseudomonas aeruginosa [15])	IC50 (BJ)	MIC95 (Enterococcus sp. [16])	IC50 (K562 [17])	MIC95 (Pseudomonas aeruginosa [18])	also measured
Cc1ccc(C2=C(c3ccc(F)cc3)C(=O)OC2)cc1	125 µM (≈ 33.5 µg/mL)	> 500 µM	> 40 µM	7.53 µM	> 40 µM	9.34 µM	125 µM (≈ 33.5 µg/mL)	4 µM	> 500 µM	> 40 µM	> 500 µM	> 500 µM	> 40 µM	> 40 µM	125 µM (≈ 33.5 µg/mL)	> 500 µM	> 40 µM	> 500 µM	3.23 µM	> 500 µM	MIC95 (Staphylococcus aureus [19]): > 500 µM; MIC95 (Klebsiella pneumoniae [20]): > 500 µM; IC50 (PC-3 [21]): > 40 µM; MIC95 (Klebsiella pneumoniae [22]): > 500 µM; MIC95 (Staphylococcus aureus [23]): 125 µM (≈ 33.5 µg/mL); IC50 (TERT-RPE1 [24]): > 40 µM; MIC95 (Escherichia coli [25]): > 500 µM; MIC95 (Enterococcus sp. [26]): > 500 µM
COc1ccc(C2=C(c3ccc(OC)c(OC)c3)C(CO)OC2=O)cc1 (stereo not given)	62.5 µM (≈ 22.3 µg/mL)	> 125 µM	> 40 µM	> 40 µM	> 40 µM	> 40 µM	62.5 µM (≈ 22.3 µg/mL)	> 40 µM	> 125 µM	> 40 µM	> 125 µM	125 µM (≈ 44.5 µg/mL)	> 40 µM	> 40 µM	125 µM (≈ 44.5 µg/mL)	> 125 µM	> 40 µM	> 125 µM	> 40 µM	> 125 µM	MIC95 (Staphylococcus aureus [19]): 125 µM (≈ 44.5 µg/mL); MIC95 (Klebsiella pneumoniae [20]): > 125 µM; IC50 (PC-3 [21]): > 40 µM; MIC95 (Klebsiella pneumoniae [22]): > 125 µM; MIC95 (Staphylococcus aureus [23]): 125 µM (≈ 44.5 µg/mL); IC50 (TERT-RPE1 [24]): > 40 µM; MIC95 (Escherichia coli [25]): > 125 µM; MIC95 (Enterococcus sp. [26]): > 125 µM
Cc1ccc(C2=C(c3ccc(Br)cc3)C(=O)OC2)cc1	15.6 µM (≈ 5.14 µg/mL)	> 1000 µM	14.8 µM	2.77 µM	> 40 µM	0.65 µM	31.2 µM (≈ 10.3 µg/mL)	0.3 µM	> 1000 µM	> 40 µM	> 1000 µM	62.5 µM (≈ 20.6 µg/mL)	8.16 µM	> 40 µM	15.6 µM (≈ 5.14 µg/mL)	> 1000 µM	> 40 µM	> 1000 µM	0.29 µM	> 1000 µM	MIC95 (Staphylococcus aureus [19]): 62.5 µM (≈ 20.6 µg/mL); MIC95 (Klebsiella pneumoniae [20]): > 1000 µM; IC50 (PC-3 [21]): > 40 µM; MIC95 (Klebsiella pneumoniae [22]): > 1000 µM; MIC95 (Staphylococcus aureus [23]): 7.81 µM (≈ 2.57 µg/mL); IC50 (TERT-RPE1 [24]): 0.97 µM; MIC95 (Escherichia coli [25]): > 1000 µM; MIC95 (Enterococcus sp. [26]): > 1000 µM
O=C1OCC(c2ccc(C(F)(F)F)cc2)=C1c1ccncc1	250 µM (≈ 76.3 µg/mL)	> 500 µM	> 40 µM	> 40 µM	> 40 µM	> 40 µM	250 µM (≈ 76.3 µg/mL)	> 40 µM	> 500 µM	> 40 µM	> 500 µM	500 µM (≈ 153 µg/mL)	> 40 µM	> 40 µM	> 500 µM	> 500 µM	> 40 µM	> 500 µM	> 40 µM	> 500 µM	MIC95 (Staphylococcus aureus [19]): 500 µM (≈ 153 µg/mL); MIC95 (Klebsiella pneumoniae [20]): > 500 µM; IC50 (PC-3 [21]): > 40 µM; MIC95 (Klebsiella pneumoniae [22]): > 500 µM; MIC95 (Staphylococcus aureus [23]): > 500 µM; IC50 (TERT-RPE1 [24]): > 40 µM; MIC95 (Escherichia coli [25]): > 500 µM; MIC95 (Enterococcus sp. [26]): > 500 µM
COc1ccc(C2=C(c3ccc(Br)cc3)C(=O)OC2)cc1	1000 µM (≈ 345 µg/mL)	> 1000 µM	14.3 µM	2.18 µM	> 40 µM	0.83 µM	> 1000 µM	0.53 µM	> 1000 µM	> 40 µM	> 1000 µM	> 1000 µM	56.4 µM	> 40 µM	> 1000 µM	> 1000 µM	> 40 µM	> 1000 µM	> 40 µM	> 1000 µM	MIC95 (Staphylococcus aureus [19]): > 1000 µM; MIC95 (Klebsiella pneumoniae [20]): > 1000 µM; IC50 (PC-3 [21]): > 40 µM; MIC95 (Klebsiella pneumoniae [22]): > 1000 µM; MIC95 (Staphylococcus aureus [23]): > 1000 µM; IC50 (TERT-RPE1 [24]): 3.35 µM; MIC95 (Escherichia coli [25]): > 1000 µM; MIC95 (Enterococcus sp. [26]): > 1000 µM
